Laboratory results as given in ChEMBL document CHEMBL2321840, “Synthesis and structure-activity relationships of indazole arylsulfonamides as allosteric CC-chemokine receptor 4 (CCR4) antagonists” (J Med Chem, 2013).
pIC50: −log10 of the molar value. Values after ≈ are worked out from the molar mass of the structure shown.

Legend:
[1] = target: C-X-C chemokine receptor type 4 (Homo sapiens, UniProt P61073); assay: Antagonist activity at CXCR4 receptor (unknown origin) by [35S]GTPgammaS binding assay; type: functional
C-X-C chemokine receptor type 4, sequence (P61073 whole entry): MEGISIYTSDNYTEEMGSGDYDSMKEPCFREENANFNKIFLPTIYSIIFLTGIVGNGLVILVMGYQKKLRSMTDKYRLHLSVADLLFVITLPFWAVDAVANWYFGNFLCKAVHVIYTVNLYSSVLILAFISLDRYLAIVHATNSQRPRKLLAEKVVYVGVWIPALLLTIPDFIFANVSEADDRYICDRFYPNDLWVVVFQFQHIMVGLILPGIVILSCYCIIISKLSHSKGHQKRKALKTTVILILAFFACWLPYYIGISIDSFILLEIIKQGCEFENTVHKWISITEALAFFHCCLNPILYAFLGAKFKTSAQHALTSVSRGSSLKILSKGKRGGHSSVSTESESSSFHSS

[2] = Equilibrium solubility of the compound in Britton-Robinson buffer at pH 8 after 24 hrs by HPLC analysis; type: physicochemical
Procedure, shortened: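 Solid compound was equilibrated 24 h in Britton–Robinson buffer at the stated pH. Dissolved compound was quantified by HPLC.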

Oryctolagus cuniculus = species: Oryctolagus cuniculus; assay: Cardiotoxicity in rabbit ventricular wedge assessed as cardiovascular issues upto 10 uM; type: toxicity, Cardiac ventricle

Question: With `COc1cccc2c1c(NS(=O)(=O)c1ccc(Cl)s1)nn2Cc1cccc(CNC(=O)C(C)(C)O)c1` as the compound, how does the pIC50 [1] read?
Answer: < 5.00

Question: And the solubility thermodynamic at 24 h [2]?
Answer: 56 µg/mL (≈ 102 µM)

Question: And the Activity (Oryctolagus cuniculus)?
Answer: Non-toxic
